High-throughput results (PubChem)
Rows were chosen to be rich in hits. Some 2.3% of all compounds tested hit in one or more screens of this group.
RBBP9 inhibitor: blocks human serine hydrolase RBBP9. hit rate 0.2% among 220,000. inhibition, % at 7.94 µM. recombinant RBBP9, FP-Rh probe fluorescence polarization. O75884;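 active = inhibition above the campaign mean of all tested compounds plus 3 SD, cut at about 14% in these data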;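 note: plate controls were DMSO wells with RBBP9 for no effect and wells lacking RBBP9 protein for full effect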
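Assay system: recombinant human RBBP9; Reagent: Serine-hydrolase probe FP-Rh, 375 nM pre-mixing; Doses: 7.94 µM single dose, 0.794% DMSO; Incubation: 30 min then 45 min, 25 °C; Detection: fluorescence polarization (mP), excitation 525 nm, emission 598 nm; Evaluation: percent inhibition from mP, scaled between DMSO and no-protein wells.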
PAD4 inh: PAD4 (human) enzyme inhibition | inhibition, % at 6.36 µM | AID 485272 | hit rate 0.41% among 330,000 | recombinant PAD4, RCA probe fluorescence polarization;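 active = percent inhibition above a cutoff equal to the mean of all tested compounds plus 3 SD, cut at about 15% in these data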;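 note: 0% = PAD4 with RCA probe and DMSO and 100% = probe without PAD4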
Target sequence (Q9UM07 whole entry, looked up): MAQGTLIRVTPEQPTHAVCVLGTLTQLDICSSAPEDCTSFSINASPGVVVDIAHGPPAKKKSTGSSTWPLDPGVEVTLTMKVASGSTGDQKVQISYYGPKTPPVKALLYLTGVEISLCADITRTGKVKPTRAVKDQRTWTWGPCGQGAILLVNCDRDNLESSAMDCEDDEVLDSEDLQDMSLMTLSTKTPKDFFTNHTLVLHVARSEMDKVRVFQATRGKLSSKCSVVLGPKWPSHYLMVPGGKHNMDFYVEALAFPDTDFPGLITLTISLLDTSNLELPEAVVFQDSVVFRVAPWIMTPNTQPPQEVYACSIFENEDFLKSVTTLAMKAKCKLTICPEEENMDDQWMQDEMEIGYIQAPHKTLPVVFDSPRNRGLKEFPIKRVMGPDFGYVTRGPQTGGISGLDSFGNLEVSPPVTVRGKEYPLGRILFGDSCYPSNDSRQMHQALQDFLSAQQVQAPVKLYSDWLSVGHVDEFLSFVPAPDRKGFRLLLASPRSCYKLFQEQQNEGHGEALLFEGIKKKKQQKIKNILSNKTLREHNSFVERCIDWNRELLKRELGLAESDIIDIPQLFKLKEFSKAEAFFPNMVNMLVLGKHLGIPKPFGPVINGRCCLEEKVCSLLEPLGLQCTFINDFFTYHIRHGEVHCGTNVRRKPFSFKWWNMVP
PME-1 inh: PME-1 (human) inhibition; recombinant PME-1, FP-Rh probe fluorescence polarization; AID 2130; inhibition, % at 5.9 µM; hit rate 0.53% among 320,000;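 active = inhibition above the campaign mean of all compounds plus 3 SD, cut at about 26% in these data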;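 note: competitive labeling of PME-1 active site by serine hydrolase directed probe; 0% = PME-1 with DMSO and 100% = wells lacking PME-1 enzyme; inhibitors block probe labeling so polarization falls and inhibition rises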
PRMT1 inh: blocks human protein arginine methyltransferase 1; Q99873; hit rate 1.3% among 370,000; inhibition, % at 2.79 µM; recombinant PRMT1, activity-based probe fluorescence polarization;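 active = inhibition above about 21% made by adding two undisclosed values, limit read from the data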
GSTO1 counter: counter-screen for RBBP9 inhibitors: inhibitors of human GSTO1. hit rate 1.1% among 300,000. inhibition, % at 5.96 µM. AID 1974. recombinant GSTO1, activity-based probe fluorescence polarization;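 active = inhibition above the campaign mean inhibition plus 3 SD, cut at about 35% in these data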;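 note: 0% = GSTO1-1 with DMSO and 100% = wells lacking GSTO1-1 enzyme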
Fam108B counter: blocks mouse Fam108B hydrolase in RBBP9 counter-screen; recombinant Fam108B, FP-Rh probe fluorescence polarization; inhibition, % at 9.51 µM; hit rate 0.33% among 300,000; AID 1947;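 active = inhibition above the screen mean inhibition plus 3 SD, computed separately per campaign, cut at about 18% in these data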;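 note: inhibitors lower polarization as less probe binds the enzyme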
GSTO1 confirm: GSTO1 (human) inhibition, confirmation; shares compounds with GSTO1 counter; recombinant GSTO1, probe fluorescence polarization; inhibition, % at 5.96 µM; hit rate 54% among 2,400; AID 2176;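 active = inhibition above the primary screen's cutoff, its mean inhibition plus 3 SD, cut at about 35% in these data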;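 note: loss of polarization as inhibitors block binding of rhodamine sulfonate ester activity probe; 0% = GSTO1 with DMSO and 100% = wells lacking GSTO1 enzyme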
GSTO1 ABPP inh: blocks recombinant human glutathione S-transferase omega 1; inhibition, % at 1 µM; hit rate 30% among 130; recombinant GSTO1, gel ABPP SE-Rh probe fluorescence; shares compounds with GSTO1 counter; AID 463110;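 active = inhibition of the enzyme GSTO1 above about 75%, limit read from the data; inactive = inhibition below that limit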
Numbers without * were called inactive; / = no result shown.

SMILES	RBBP9 inhibitor	PAD4 inh	PME-1 inh	PRMT1 inh	GSTO1 counter	Fam108B counter	GSTO1 confirm	others
CN1CCc2nc(SCC(=O)OC(C)(C)C)c(C#N)cc2C1	/	-2	2	20	-4	2	/
S=C(NCCc1ccccc1)N1Cc2cc(-c3ccccc3)ccc2-n2nncc2C1	/	/	/	-1	/	/	/
Cc1cccn2c(NCC3CCCO3)c(C(C)C)nc12 (configuration not stated)	-12	3	4	-1	-1	6	/
O=c1[nH]c(O)c(N=Nc2ccc3c(c2)OCCO3)c(=O)[nH]1	-7	0	1	-2	-5	4	/
COP(=O)(OC)C(O)C(Cl)(Cl)Cl (configuration not stated)	-9	-1	4	/	44*	-2	34
O=[N+]([O-])c1cc2c(cc1CNCCc1ccc3c(c1)OCO3)OCO2	-2	-2	2	2	6	4	/
CC1=NN(c2ccccc2)C(=O)C1/C=C1\C(=O)NC(=O)N(c2ccc(C)c(C)c2)C1=O (configuration not stated)	-1	9	4	4	20	-3	/
O=C(CCC(=O)N1CCOc2ccc(Cl)cc21)N1CCC2(CC1)OCCO2	/	-4	8	2	2	1	/
Cc1nc(CCl)cc(=O)[nH]1	-6	0	-1	1	69*	0	77*	GSTO1 ABPP inh=17
Cc1ccccc1O	/	-4	/	-1	/	/	/
O=C(CCl)NCC1CCCO1 (configuration not stated)	-9	-1	5	-4	51*	5	65*
Cc1cc(C(=O)N2CCC3(CC2)OCCO3)cs1	-6	-9	-2	2	5	0	/
CCCCn1c(O)c(C(CC)=NCCCn2ccnc2)c(=O)[nH]c1=O	-9	1	-1	-1	10	3	/
CCC1(CC)C(=O)NC(=Nc2cccc(C(F)(F)F)c2)NC1=O	-4	-3	2	-3	2	-3	/
O=C(NC1(C(F)(F)F)Oc2ccccc2O1)N1CCC2(CC1)OCCO2	-9	0	2	14	42*	1	9
Cc1cc(OCC(=O)N2C[C@H]3C[C@@H](C2)c2cccc(=O)n2C3)c2c(C)c(C)c(=O)oc2c1	/	2	-1	-5	1	2	/
Oc1cccc2nc3ccccc3nc12	-2	3	6	-2	70*	-2	14
O=C(NC1(C(F)(F)F)Oc2ccc(Cl)cc2O1)N1CCC2(CC1)OCCO2 (configuration not stated)	-1	-4	-9	2	62*	0	7
CCC(=NCCCN(CC)CC)c1c(O)n(-c2ccccc2)c(=O)[nH]c1=O	-8	5	-3	-2	-4	2	/
CC1CCCN(C(=O)CCl)C1 (configuration not stated)	-9	1	-1	-2	66*	2	84*	GSTO1 ABPP inh=57
NCC(O)c1cc(O)c(O)cc1F (configuration not stated)	/	-7	-1	12	50*	-3	8
CC1CCCN(C(=O)c2ccc(N3CC4CC(C3)c3cccc(=O)n3C4)c([N+](=O)[O-])c2)C1 (configuration not stated)	-6	-3	7	-2	-1	-3	/
Cc1ccccc1NC(=O)CCl	-8	4	0	0	63*	2	78*
CCN1CCN(Cc2cc3c(cc2[N+](=O)[O-])OCO3)CC1	/	-10	-3	2	38*	-6	19
COc1cc2c(cc1O)[C@@H]1Cc3ccc(OC)c(O)c3CN1CC2	/	-6	8	5	69*	4	6
CC(C)Oc1ccc(Cc2c(O)[nH]c(=O)[nH]c2=O)cc1	-6	-2	-2	2	40*	3	5
N#CCCn1cc(C(=O)O)c(-c2cccc([N+](=O)[O-])c2)n1	5	6	-1	-5	11	0	/
O=c1c2ccccc2nc(/C=C/c2ccc(O)c(O)c2)n1-c1ccccc1	/	-4	27*	15	44*	-10	7
